From ChEMBL document CHEMBL1126064, “Enzymatic synthesis and comparative biological evaluation of a phosphonate analogue of the lipid A precursor” (1992)

Key:
[1] = target: T1, Ornithine decarboxylase (Mus musculus) (UniProt P00860); experiment: Compound was evaluated for the stimulation of Ornithine decarboxylase (ODC) activity in murine macrophagelike cell line RAW264 as a parameter for macrophage stimulation, and the pyrogenicity test in rabbits at a concentration of 0.02 ug/ml
T1 sequence (whole entry): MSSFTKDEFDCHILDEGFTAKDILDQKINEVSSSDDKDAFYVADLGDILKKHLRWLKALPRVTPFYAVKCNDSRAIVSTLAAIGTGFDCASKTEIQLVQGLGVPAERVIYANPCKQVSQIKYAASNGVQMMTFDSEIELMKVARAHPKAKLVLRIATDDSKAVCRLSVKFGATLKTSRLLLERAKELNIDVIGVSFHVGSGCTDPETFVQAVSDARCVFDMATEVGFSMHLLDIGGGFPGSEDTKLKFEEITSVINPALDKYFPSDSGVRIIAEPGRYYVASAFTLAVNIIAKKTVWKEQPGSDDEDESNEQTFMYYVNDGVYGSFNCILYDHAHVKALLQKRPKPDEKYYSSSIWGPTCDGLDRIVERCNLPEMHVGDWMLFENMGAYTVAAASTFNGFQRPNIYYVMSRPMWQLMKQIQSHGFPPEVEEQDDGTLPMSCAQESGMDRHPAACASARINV
Procedure, shortened: (§1)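 RAW-264 cells at 5.5 × 10^5 cells/mL in serum-free DMEM-H21 with 15 mM HEPES and 1 mM pyruvate, held overnight at 37 °C/5% CO2. Murine γ-IFN (2000 units/mL) and test material in pyrogen-free water then added for 4 h. Cells were lysed by sonication, and ODC in the supernatant was assayed with [3H]-L-ornithine plus 1 mM L-ornithine stock, 60 min at 37 °C. LPS 5 ng/mL served as internal standard.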

[2] = target: T1, Ornithine decarboxylase (Mus musculus); experiment: Compound was evaluated for the stimulation of Ornithine decarboxylase (ODC) activity in murine macrophagelike cell line RAW264 as a parameter for macrophage stimulation, and the pyrogenicity test in rabbits at a concentration of 2 ug/ml; procedure, shortened: as §1
[3] = target: T1, Ornithine decarboxylase (Mus musculus); experiment: Compound was evaluated for the stimulation of Ornithine decarboxylase (ODC) activity in murine macrophagelike cell line RAW264 as a parameter for macrophage stimulation, and the pyrogenicity test in rabbits at a concentration of 0.1 ug/ml; procedure, shortened: as §1
[4] = target: T1, Ornithine decarboxylase (Mus musculus); experiment: Compound was evaluated for the stimulation of Ornithine decarboxylase (ODC) activity in murine macrophagelike cell line RAW264 as a parameter for macrophage stimulation, and the pyrogenicity test in rabbits at a concentration of 0.5 ug/ml; procedure, shortened: as §1
Oryctolagus cuniculus [5] = experiment: Increase in temperature of three rabbits treatment with the compound at a dose of 50 ug/kg.; type: functional
[6] = Endotoxic activity determined by limulus amoebocyte lysate (LAL) assay
[7] = target: T1, Ornithine decarboxylase (Mus musculus); experiment: Compound was evaluated for the stimulation of Ornithine decarboxylase (ODC) activity in murine macrophagelike cell line RAW264 as a parameter for macrophage stimulation, and the pyrogenicity test in rabbits at a concentration of 10 ug/ml; procedure, shortened: as §1
Oryctolagus cuniculus [8] = experiment: Increase in temperature of three rabbits treatment with the compound at a dose of 1 ug/kg.; type: functional

`CCCCCCCCCCCC(O)CC(=O)N[C@@H]1C(OCC2OC(OP(=O)(O)O)[C@@H](NC(=O)CC(O)CCCCCCCCCCC)C(OC(=O)CC(O)CCCCCCCCCCC)[C@@H]2O)OC(CO)[C@@H](O)C1OC(=O)CC(O)CCCCCCCCCCC` (stereo partly specified) gave a Stimulation [1] of 2%, a Stimulation [2] of 98% and a Stimulation [3] of 30%. For the same molecule, the Stimulation [4] was 60%, the increase in temperature (Oryctolagus cuniculus [5]) was 5.95 and the EU [6] was 80000 g⁻¹. For the same molecule, the Stimulation [7] was 97% and the increase in temperature (Oryctolagus cuniculus [8]) was 2.1.

`CCCCCCCCCCCC(O)CC(=O)N[C@@H]1C(OCC2OC(P(=O)(O)O)[C@@H](NC(=O)CC(O)CCCCCCCCCCC)C(OC(=O)CC(O)CCCCCCCCCCC)[C@@H]2O)OC(CO)[C@@H](O)C1OC(=O)CC(O)CCCCCCCCCCC` (stereo partly specified) [PHOSPHONATE ANALOGUE OF LIPID A] showed a Stimulation [1] of 5%, a Stimulation [2] of 75% and a Stimulation [3] of 20%. It also gave a Stimulation [4] of 70%, an increase in temperature (Oryctolagus cuniculus [5]) of 6.6 and an EU [6] of 30000 g⁻¹. It also gave a Stimulation [7] of 84% and an increase in temperature (Oryctolagus cuniculus [8]) of 2.1.
